# Experiments:
# Aeromonas hydrophila = test: Antibacterial activity against Aeromonas hydrophila OCC 778 after 18 hrs; assay type: functional; conditions: OCC 778, 18 h
# Outline: (§1)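 Broth microdilution in Nutrient Broth No. 2; stocks in ethanol diluted to 0.01–128 µg/ml (triclosan) or 0.25–256 µg/ml (glycosides). Overnight 37 °C NB2 cultures diluted 1 in 10^4 in saline and added to the dilutions. Incubation at 37 °C with agitation, OD read every 15 min; MIC is the lowest concentration preventing any OD rise after 18 h.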
# Citrobacter freundii [1] = test: Antibacterial activity against Citrobacter freundii OCC 851 after 18 hrs; assay type: functional; conditions: OCC 851, 18 h; outline: as §1
# Cronobacter sakazakii = test: Antibacterial activity against Cronobacter sakazakii 29544 after 18 hrs; assay type: functional; conditions: Cronobacter sakazakii, 29544, 18 h; outline: as §1
# Klebsiella aerogenes [2] = test: Antibacterial activity against Enterobacter aerogenes ATCC 13048 after 18 hrs; assay type: functional; conditions: ATCC 13048, 18 h; outline: as §1
# [3] = Antibacterial activity against Enterobacter cloacae ATCC 13047 after 18 hrs; assay type: functional, Enterobacter cloacae subsp. cloacae; conditions: ATCC 13047, 18 h; outline: as §1
# Escherichia coli [4] = test: Antibacterial activity against Escherichia coli ATCC 8739 after 18 hrs; assay type: functional; conditions: ATCC 8739, 18 h; outline: as §1
# Escherichia coli [5] = test: Antibacterial activity against Escherichia coli ATCC 10536 after 18 hrs; assay type: functional; conditions: ATCC 10536, 18 h; outline: as §1
# Escherichia coli [6] = test: Antibacterial activity against Escherichia coli ATCC 11775 after 18 hrs; assay type: functional; outline: as §1
# Escherichia coli [7] = test: Antibacterial activity against Escherichia coli ATCC 25922 after 18 hrs; assay type: functional; conditions: ATCC 25922, 18 h; outline: as §1
# Escherichia coli [8] = test: Antibacterial activity against Escherichia coli ATCC 35218 after 18 hrs; assay type: functional; conditions: ATCC 35218, 18 h; outline: as §1
# Escherichia coli [9] = test: Antibacterial activity against Escherichia coli 700728 after 18 hrs; assay type: functional; conditions: Escherichia coli, 700728, 18 h; outline: as §1
# Escherichia coli [10] = test: Antibacterial activity against Escherichia coli NCTC 13216 after 18 hrs; assay type: functional; conditions: NCTC 13216, 18 h; outline: as §1
# Escherichia coli [11] = test: Antibacterial activity against Escherichia coli OCC 122 after 18 hrs; assay type: functional; conditions: OCC 122, 18 h; outline: as §1
# Escherichia hermannii = test: Antibacterial activity against Escherichia hermannii 33650 after 18 hrs; assay type: functional; conditions: Atlantibacter hermannii, 33650, 18 h; outline: as §1
# Hafnia alvei = test: Antibacterial activity against Hafnia alvei 13337 after 18 hrs; assay type: functional; conditions: Hafnia alvei, 13337, 18 h; outline: as §1
# Klebsiella aerogenes [12] = test: Antibacterial activity against Klebsiella aerogenes NCTC 8167 after 18 hrs; assay type: functional; conditions: NCTC 8167, 18 h; outline: as §1
# Klebsiella pneumoniae [13] = test: Antibacterial activity against Klebsiella pneumoniae ATCC 10031 after 18 hrs; assay type: functional; conditions: ATCC 10031, 18 h; outline: as §1
# Proteus mirabilis = test: Antibacterial activity against Proteus mirabilis ATCC 12453 after 18 hrs; assay type: functional; conditions: ATCC 12453, 18 h; outline: as §1
# Proteus vulgaris = test: Antibacterial activity against Proteus vulgaris OCC 195 after 18 hrs; assay type: functional; conditions: OCC 195, 18 h; outline: as §1
# Pseudomonas aeruginosa = test: Antibacterial activity against Pseudomonas aeruginosa ATCC 27853 after 18 hrs; assay type: functional; conditions: ATCC 27853, 18 h; outline: as §1
# Klebsiella pneumoniae [14] = test: Antibacterial activity against Klebsiella pneumoniae ATCC 13883 after 18 hrs; assay type: functional; conditions: ATCC 13883, 18 h; outline: as §1
# Citrobacter freundii [15] = test: Antibacterial activity against Citrobacter freundii 8090 after 18 hrs; assay type: functional; conditions: Citrobacter freundii, 8090, 18 h; outline: as §1
# Serratia marcescens = test: Antibacterial activity against Serratia marcescens OCC 217 after 18 hrs; assay type: functional; conditions: OCC 217, 18 h; outline: as §1
# Bacillus cereus = test: Antibacterial activity against Bacillus cereus ATCC 14579 after 18 hrs; assay type: functional; conditions: ATCC 14579, 18 h; outline: as §1
# Bacillus subtilis = test: Antibacterial activity against Bacillus subtilis NCTC 10073 after 18 hrs; assay type: functional; conditions: NCTC 10073, 18 h; outline: as §1
# Enterococcus faecalis [16] = test: Antibacterial activity against Enterococcus faecalis ATCC 29212 after 18 hrs; assay type: functional; conditions: ATCC 29212, 18 h; outline: as §1
# Enterococcus faecalis [17] = test: Antibacterial activity against Enterococcus faecalis ATCC 33186 after 18 hrs; assay type: functional; conditions: ATCC 33186, 18 h; outline: as §1
# Enterococcus faecium = test: Antibacterial activity against Enterococcus faecium ATCC 19434 after 18 hrs; assay type: functional; conditions: ATCC 19434, 18 h; outline: as §1
# Staphylococcus aureus [18] = test: Antibacterial activity against Staphylococcus aureus ATCC 6538 after 18 hrs; assay type: functional; conditions: ATCC 6538, 18 h; outline: as §1
# Staphylococcus aureus [19] = test: Antibacterial activity against Staphylococcus aureus ATCC 6538P after 18 hrs; assay type: functional; outline: as §1
# Staphylococcus aureus [20] = test: Antibacterial activity against Staphylococcus aureus ATCC 9144 after 18 hrs; assay type: functional; conditions: ATCC 9144, 18 h; outline: as §1
# Staphylococcus aureus [21] = test: Antibacterial activity against Staphylococcus aureus ATCC 25923 after 18 hrs; assay type: functional; conditions: ATCC 25923, 18 h; outline: as §1
# Staphylococcus aureus [22] = test: Antibacterial activity against Staphylococcus aureus ATCC 29213 after 18 hrs; assay type: functional; conditions: ATCC 29213, 18 h; outline: as §1
# Staphylococcus aureus [23] = test: Antibacterial activity against Staphylococcus aureus NCTC 13758 after 18 hrs; assay type: functional; conditions: NCTC 13758, 18 h; outline: as §1
# Staphylococcus aureus [24] = test: Antibacterial activity against Staphylococcus aureus OCC 104 after 18 hrs; assay type: functional; conditions: OCC 104, 18 h; outline: as §1
# Staphylococcus aureus [25] = test: Antibacterial activity against Staphylococcus aureus OCC 106 after 18 hrs; assay type: functional; conditions: OCC 106, 18 h; outline: as §1
# [26] = tested on: Staphylococcus epidermidis; test: Antibacterial activity against Staphylococcus epidermidis 155 after 18 hrs; assay type: functional; conditions: Staphylococcus epidermidis, 155, 18 h; outline: as §1
# [27] = tested on: Staphylococcus epidermidis; test: Antibacterial activity against Staphylococcus epidermidis ATCC 12228 after 18 hrs; assay type: functional; conditions: ATCC 12228, 18 h; outline: as §1
# [28] = tested on: Staphylococcus epidermidis; test: Antibacterial activity against Staphylococcus epidermidis ATCC 14990 after 18 hrs; assay type: functional; conditions: ATCC 14990, 18 h; outline: as §1
# [29] = tested on: Staphylococcus haemolyticus; test: Antibacterial activity against Staphylococcus haemolyticus OCC 2223 after 18 hrs; assay type: functional; conditions: OCC 2223, 18 h
# Outline: (§2)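 Broth microdilution in Nutrient Broth No. 2. Ethanol stocks were diluted in broth to 0.01–128 µg/ml for triclosan and 0.25–256 µg/ml for glycosides. Overnight 37°C NB2 cultures were diluted 1 in 10^4 in saline and added to the wells. Plates were incubated at 37°C with OD read every 15 min after agitation. MIC was the lowest concentration giving no OD increase at 18 h.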
# [30] = tested on: Staphylococcus saprophyticus; test: Antibacterial activity against Staphylococcus saprophyticus ATCC 15305 after 18 hrs; assay type: functional; conditions: ATCC 15305, 18 h; outline: as §2
# Streptococcus agalactiae = test: Antibacterial activity against Streptococcus agalactiae OCC 182 after 18 hrs; assay type: functional; conditions: OCC 182, 18 h; outline: as §2
# Streptococcus pneumoniae [31] = test: Antibacterial activity against Streptococcus pneumoniae 6305 after 18 hrs; assay type: functional; conditions: Streptococcus pneumoniae, 6305, 18 h; outline: as §2
# Streptococcus pneumoniae [32] = test: Antibacterial activity against Streptococcus pneumoniae ATCC 49619 after 18 hrs; assay type: functional; conditions: ATCC 49619, 18 h; outline: as §2
# Streptococcus pyogenes = test: Antibacterial activity against Streptococcus pyogenes ATCC 19615 after 18 hrs; assay type: functional; conditions: ATCC 19615, 18 h; outline: as §2
# Streptococcus viridans = test: Antibacterial activity against Streptococcus viridans OCC 234 after 18 hrs; assay type: functional; conditions: OCC 234, 18 h; outline: as §2
# [33] = tested on: Salmonella enterica subsp. enterica serovar Abony; test: Antibacterial activity against Salmonella enterica subspecies enterica serotype Abony NCTC 6017 after 18 hrs; assay type: functional; conditions: NCTC 6017, 18 h; outline: as §1
# [34] = Antibacterial activity against Salmonella enterica subspecies enterica serotype Arizonae OCC 706 after 18 hrs; assay type: functional, Salmonella enterica subsp. enterica serovar Arizonae; conditions: OCC 706, 18 h; outline: as §1
# [35] = Antibacterial activity against Salmonella enterica subspecies enterica serotype Dublin OCC 627 after 18 hrs; assay type: functional, Salmonella enterica subsp. enterica serovar Dublin; conditions: OCC 627, 18 h; outline: as §1
# Salmonella enteritidis = test: Antibacterial activity against Salmonella enterica subspecies enterica serotype Enteritidis 13076 after 18 hrs; assay type: functional, Salmonella enterica subsp. enterica serovar Enteritidis; conditions: Salmonella enterica, 13076, 18 h; outline: as §1
# [36] = Antibacterial activity against Salmonella enterica subspecies enterica serotype Indiana OCC 597 after 18 hrs; assay type: functional, Salmonella enterica subsp. enterica serovar Indiana; conditions: OCC 597, 18 h; outline: as §1
# [37] = Antibacterial activity against Salmonella enterica subspecies enterica serotype Infantis OCC 2133 after 18 hrs; assay type: functional, Salmonella enterica subsp. enterica serovar Infantis; conditions: OCC 2133, 18 h; outline: as §1
# [38] = Antibacterial activity against Salmonella enterica subspecies enterica serotype Nottingham NCTC 7832 after 18 hrs; assay type: functional, Salmonella enterica subsp. enterica serovar Nottingham; conditions: NCTC 7832, 18 h; outline: as §1
# [39] = Antibacterial activity against Salmonella enterica subspecies enterica serotype Poona NCTC 4840 after 18 hrs; assay type: functional, Salmonella enterica subsp. enterica serovar Poona; conditions: NCTC 4840, 18 h; outline: as §1
# [40] = Antibacterial activity against Salmonella enterica subspecies enterica serotype Pullorum OCC 273 after 18 hrs; assay type: functional, Salmonella enterica subsp. enterica serovar Pullorum; conditions: OCC 273, 18 h; outline: as §1
# Salmonella typhimurium = test: Antibacterial activity against Salmonella enterica subspecies enterica serotype typhimurium ATCC 14028 after 18 hrs; assay type: functional, Salmonella enterica subsp. enterica serovar Typhimurium; conditions: ATCC 14028, 18 h; outline: as §1
# [41] = Antibacterial activity against Salmonella enterica subspecies enterica serotype Virchow NCTC 5742 after 18 hrs; assay type: functional, Salmonella enterica subsp. enterica serovar Virchow; conditions: NCTC 5742, 18 h; outline: as §1
smiles,measurement,setting,value
O[C@@H]1[C@@H](Oc2cc(Cl)ccc2Oc2ccc(Cl)cc2Cl)OC[C@@H](O)[C@H]1O,MIC,Aeromonas hydrophila,128 µg/mL
same,MIC,Citrobacter freundii [1],8 µg/mL
same,MIC,Cronobacter sakazakii,8 µg/mL
same,MIC,Klebsiella aerogenes [2],8 µg/mL
same,MIC,[3],0.5 µg/mL
same,MIC,Escherichia coli [4],0.5 to 4 µg/mL
same,MIC,Escherichia coli [5],0.5 to 4 µg/mL
same,MIC,Escherichia coli [6],0.5 to 4 µg/mL
same,MIC,Escherichia coli [7],0.5 to 4 µg/mL
same,MIC,Escherichia coli [8],0.5 to 4 µg/mL
same,MIC,Escherichia coli [9],0.5 to 4 µg/mL
same,MIC,Escherichia coli [10],0.5 to 4 µg/mL
same,MIC,Escherichia coli [11],0.5 to 4 µg/mL
same,MIC,Escherichia hermannii,1 µg/mL
same,MIC,Hafnia alvei,0.5 µg/mL
same,MIC,Klebsiella aerogenes [12],4 µg/mL
same,MIC,Klebsiella pneumoniae [13],0.5 µg/mL
same,MIC,Proteus mirabilis,4 µg/mL
same,MIC,Proteus vulgaris,16 µg/mL
same,MIC,Pseudomonas aeruginosa,> 256 µg/mL
same,MIC,Klebsiella pneumoniae [14],0.5 µg/mL
same,MIC,Citrobacter freundii [15],8 µg/mL
same,MIC,Serratia marcescens,> 256 µg/mL
same,MIC,Bacillus cereus,128 µg/mL
same,MIC,Bacillus subtilis,32 µg/mL
same,MIC,Enterococcus faecalis [16],128 µg/mL
same,MIC,Enterococcus faecalis [17],128 µg/mL
same,MIC,Enterococcus faecium,256 µg/mL
same,MIC,Staphylococcus aureus [18],0.5 µg/mL
same,MIC,Staphylococcus aureus [19],0.5 µg/mL
same,MIC,Staphylococcus aureus [20],0.5 µg/mL
same,MIC,Staphylococcus aureus [21],0.5 µg/mL
same,MIC,Staphylococcus aureus [22],0.5 µg/mL
same,MIC,Staphylococcus aureus [23],0.5 µg/mL
same,MIC,Staphylococcus aureus [24],0.5 µg/mL
same,MIC,Staphylococcus aureus [25],0.5 µg/mL
same,MIC,[26],0.5 µg/mL
same,MIC,[27],0.5 µg/mL
same,MIC,[28],0.5 µg/mL
same,MIC,[29],0.5 µg/mL
same,MIC,[30],8 µg/mL
same,MIC,Streptococcus agalactiae,128 µg/mL
same,MIC,Streptococcus pneumoniae [31],64 µg/mL
same,MIC,Streptococcus pneumoniae [32],64 µg/mL
same,MIC,Streptococcus pyogenes,16 µg/mL
same,MIC,Streptococcus viridans,128 µg/mL
same,MIC,[33],2 to 8 µg/mL
same,MIC,[34],2 to 8 µg/mL
same,MIC,[35],2 to 8 µg/mL
same,MIC,Salmonella enteritidis,2 to 8 µg/mL
same,MIC,[36],2 to 8 µg/mL
same,MIC,[37],2 to 8 µg/mL
same,MIC,[38],2 to 8 µg/mL
same,MIC,[39],2 to 8 µg/mL
same,MIC,[40],2 to 8 µg/mL
same,MIC,Salmonella typhimurium,2 to 8 µg/mL
same,MIC,[41],2 to 8 µg/mL

# Source: ChEMBL document CHEMBL4325893, “Synthesis and antibacterial profiles of targeted triclosan derivatives” (2019)
